From ChEMBL document CHEMBL1138270, “Antimycobacterial activities of novel 1-(cyclopropyl/tert-butyl/4-fluorophenyl)-1,4-dihydro- 6-nitro-4-oxo-7-(substituted secondary amino)-1,8-naphthyridine-3-carboxylic acid” (J Med Chem, 2007)
≈ marks a conversion by molar mass, not a printed value.

tested on: Mycobacterium tuberculosis; test: Antimycobacterial activity against multi-drug-resistant Mycobacterium tuberculosis by agar dilution method; assay type: functional
In short: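 MIC was determined by agar dilution, in duplicate.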

Compound | MIC
CC(C)(C)n1cc(C(=O)O)c(=O)c2cc([N+](=O)[O-])c(N3CCSCC3)nc21 | 0.48 µM (≈ 0.188 µg/mL)
CCN(CC)C(=O)C1CCCN(c2nc3c(cc2[N+](=O)[O-])c(=O)c(C(=O)O)cn3-c2ccc(F)cc2)C1 (stereo not drawn) | 1.52 µM (≈ 0.777 µg/mL)
O=C(O)c1cn2c(n1)CN(c1nc3c(cc1[N+](=O)[O-])c(=O)c(C(=O)O)cn3C1CC1)CC2 | 1.77 µM (≈ 0.779 µg/mL)
CC(C)(C)NC(=O)C1c2ccccc2CCN1c1nc2c(cc1[N+](=O)[O-])c(=O)c(C(=O)O)cn2C(C)(C)C (stereo not drawn) | 1.49 µM (≈ 0.777 µg/mL)
O=C(O)c1cn(C2CC2)c2nc(N3CCN(C(=O)c4ccco4)CC3)c([N+](=O)[O-])cc2c1=O | 3.44 µM (≈ 1.56 µg/mL)
O=C(O)c1cn(C2CC2)c2nc(N3CCN(C(=O)C4COc5ccccc5O4)CC3)c([N+](=O)[O-])cc2c1=O (stereo not drawn) | 1.49 µM (≈ 0.777 µg/mL)
CC(C)(C)NC(=O)C1c2ccccc2CCN1c1nc2c(cc1[N+](=O)[O-])c(=O)c(C(=O)O)cn2C1CC1 (stereo not drawn) | 6.19 µM (≈ 3.13 µg/mL)
O=C(O)c1cn(C2CC2)c2nc(N3CCN(Cc4ccc5c(c4)OCO5)CC3)c([N+](=O)[O-])cc2c1=O | 1.58 µM (≈ 0.78 µg/mL)
CC1CN(c2nc3c(cc2[N+](=O)[O-])c(=O)c(C(=O)O)cn3-c2ccc(F)cc2)CC(C)O1 (stereo not drawn) | 0.43 µM (≈ 0.19 µg/mL)
CC(C)(C)NC(=O)C1c2ccccc2CCN1c1nc2c(cc1[N+](=O)[O-])c(=O)c(C(=O)O)cn2-c1ccc(F)cc1 (stereo not drawn) | 1.39 µM (≈ 0.778 µg/mL)
CC(C)(C)n1cc(C(=O)O)c(=O)c2cc([N+](=O)[O-])c(N3CCn4cc(C(=O)O)nc4C3)nc21 | 0.42 µM (≈ 0.192 µg/mL)
COc1c(N2CCNC(C)C2)c(F)cc2c(=O)c(C(=O)O)cn(C3CC3)c12 (stereo not drawn) [GATIFLOXACIN] | 8.34 µM (≈ 3.13 µg/mL)
O=C(O)c1cn(-c2ccc(F)cc2)c2nc(N3CCC(O)(c4ccc(Cl)cc4)CC3)c([N+](=O)[O-])cc2c1=O | 0.72 µM (≈ 0.388 µg/mL)
O=C(O)c1cn(C2CC2)c2nc(N3CCC(n4c(=O)[nH]c5cc(Cl)ccc54)CC3)c([N+](=O)[O-])cc2c1=O | 0.74 µM (≈ 0.388 µg/mL)
COc1ccc(CC2C3=C(CCCC3)CCN2c2nc3c(cc2[N+](=O)[O-])c(=O)c(C(=O)O)cn3C2CC2)cc1 (stereo not drawn) | 0.74 µM (≈ 0.393 µg/mL)
CC(C)(C)n1cc(C(=O)O)c(=O)c2cc([N+](=O)[O-])c(N3CCN(C(=O)C4COc5ccccc5O4)CC3)nc21 (stereo not drawn) | 2.9 µM (≈ 1.56 µg/mL)
O=C(O)c1cn(-c2ccc(F)cc2)c2nc(N3CCN(C(=O)c4ccco4)CC3)c([N+](=O)[O-])cc2c1=O | 1.54 µM (≈ 0.781 µg/mL)

Compound | MIC
CC(C)(C)n1cc(C(=O)O)c(=O)c2cc([N+](=O)[O-])c(N3CCC(O)(c4ccc(Cl)cc4)CC3)nc21 | 1.56 µM (≈ 0.781 µg/mL)
NNC(=O)c1ccncc1 [ISONIAZID] | 45.6 µM (≈ 6.25 µg/mL)
CC1CN(c2nc3c(cc2[N+](=O)[O-])c(=O)c(C(=O)O)cn3C2CC2)CC(C)O1 (stereo not drawn) | 4.02 µM (≈ 1.56 µg/mL)
CC(C)(C)n1cc(C(=O)O)c(=O)c2cc([N+](=O)[O-])c(N3CCN(Cc4ccc5c(c4)OCO5)CC3)nc21 | 3.06 µM (≈ 1.56 µg/mL)
CC(C)(C)n1cc(C(=O)O)c(=O)c2cc([N+](=O)[O-])c(N3CCC4(CC3)OCCO4)nc21 | 0.44 µM (≈ 0.19 µg/mL)
CN1CCN(c2nc3c(cc2[N+](=O)[O-])c(=O)c(C(=O)O)cn3-c2ccc(F)cc2)CC1c1ccccc1 (stereo not drawn) | 0.18 µM (≈ 0.0906 µg/mL)
O=C(O)c1cn(-c2ccc(F)cc2)c2nc(N3CCSCC3)c([N+](=O)[O-])cc2c1=O | 0.91 µM (≈ 0.392 µg/mL)
CN1CCN(c2nc3c(cc2[N+](=O)[O-])c(=O)c(C(=O)O)cn3C(C)(C)C)CC1c1ccccc1 (stereo not drawn) | 0.84 µM (≈ 0.391 µg/mL)
O=C(O)c1cn2c(n1)CN(c1nc3c(cc1[N+](=O)[O-])c(=O)c(C(=O)O)cn3-c1ccc(F)cc1)CC2 | 0.38 µM (≈ 0.188 µg/mL)
CC(C)(C)n1cc(C(=O)O)c(=O)c2cc([N+](=O)[O-])c(N3CCC(n4c(=O)[nH]c5cc(Cl)ccc54)CC3)nc21 | 2.88 µM (≈ 1.56 µg/mL)
O=C(O)c1cn(-c2ccc(F)cc2)c2nc(N3CCC(N4CCCCC4)CC3)c([N+](=O)[O-])cc2c1=O | 1.57 µM (≈ 0.778 µg/mL)
CC1(C)COCN1c1nc2c(cc1[N+](=O)[O-])c(=O)c(C(=O)O)cn2C(C)(C)C | 0.1 µM (≈ 0.039 µg/mL)
CC(C)(C)n1cc(C(=O)O)c(=O)c2cc([N+](=O)[O-])c(N3CCN(C(=O)c4ccco4)CC3)nc21 | 3.32 µM (≈ 1.56 µg/mL)
O=C(O)c1cn(-c2ccc(F)cc2)c2nc(N3CCC(n4c(=O)[nH]c5cc(Cl)ccc54)CC3)c([N+](=O)[O-])cc2c1=O | 0.62 µM (≈ 0.359 µg/mL)
O=C(O)c1cn(-c2ccc(F)cc2)c2nc(N3CCN(C(c4ccccc4)c4ccc(Cl)cc4)CC3)c([N+](=O)[O-])cc2c1=O (stereo not drawn) | 0.31 µM (≈ 0.19 µg/mL)
CC(C)(C)n1cc(C(=O)O)c(=O)c2cc([N+](=O)[O-])c(N3CCC(N4CCCCC4)CC3)nc21 | 1.7 µM (≈ 0.778 µg/mL)
